Data: ChEMBL document CHEMBL4715797, “Structure-Activity Relationships of [des-Arg]Dynorphin A Analogues at the κ Opioid Receptor” (J Med Chem, 2016)
Calls of active or inactive are those of the source. Where a SMILES comes first, the peptide text is derived from it. [ ]: non-standard residue; d: D form. The star is where a group is joined. X1 = Cc1cc(O)cc(C)c1C[C@H](C)C(=O)*; Orn = NCCC[C@H](N)C(=O)O

Key:
[1] = Toxicity in mouse HN9.10 cells expressing human KOR assessed as cell viability at 1 mM after 24 hrs by XTT assay; format: cell-based; conditions: read-out: Activity
Mu-type opioid receptor = Mu-type opioid receptor (Homo sapiens, UniProt P35372); assay: Displacement of [3H]diprenorphine from human MOR expressed in mouse NG108-15 cell membranes incubated for 2 hrs by liquid scintillation counting based radioligand competition assay
Mu-type opioid receptor, sequence (P35372 whole entry): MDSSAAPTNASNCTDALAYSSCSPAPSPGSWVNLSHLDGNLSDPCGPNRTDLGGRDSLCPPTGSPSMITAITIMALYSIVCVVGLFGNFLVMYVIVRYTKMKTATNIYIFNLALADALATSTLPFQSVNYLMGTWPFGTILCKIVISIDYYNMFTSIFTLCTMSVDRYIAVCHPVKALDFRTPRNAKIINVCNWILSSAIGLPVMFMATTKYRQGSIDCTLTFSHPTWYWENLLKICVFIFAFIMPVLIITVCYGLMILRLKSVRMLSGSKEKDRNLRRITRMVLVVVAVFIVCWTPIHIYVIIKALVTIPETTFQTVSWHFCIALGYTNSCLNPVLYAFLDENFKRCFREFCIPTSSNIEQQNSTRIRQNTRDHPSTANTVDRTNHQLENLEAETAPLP

[2] = Half life in rat plasma by RP-HPLC analysis; format: ADME, cell-free
Summary of the method: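 Stock at 50 mg/mL diluted 5-fold into heparinized rat plasma at 37 °C. Aliquots taken at 1, 2, 4, 6, 12 and 24 h were quenched with EtOH (ACN for one analogue) and centrifuged.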

[3] = biological target: Delta-type opioid receptor (Homo sapiens, UniProt P41143); assay: Displacement of [3H]deltorphin-II from human DOR expressed in CHO cell membranes incubated for 2 hrs by liquid scintillation counting based radioligand competition assay
Delta-type opioid receptor, sequence (P41143 whole entry): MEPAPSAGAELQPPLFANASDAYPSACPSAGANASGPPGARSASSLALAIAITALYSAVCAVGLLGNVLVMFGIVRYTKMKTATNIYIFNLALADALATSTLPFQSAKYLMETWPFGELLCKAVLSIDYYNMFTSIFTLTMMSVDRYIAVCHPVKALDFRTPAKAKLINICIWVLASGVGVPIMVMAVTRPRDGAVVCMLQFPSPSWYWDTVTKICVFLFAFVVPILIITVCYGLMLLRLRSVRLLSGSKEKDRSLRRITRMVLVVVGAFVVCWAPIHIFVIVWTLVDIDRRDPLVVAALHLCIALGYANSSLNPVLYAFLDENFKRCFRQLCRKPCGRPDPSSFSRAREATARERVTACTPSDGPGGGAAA
Summary of the method: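 Crude membranes from transfected cells, 50 µg protein, in 50 mM Tris-HCl pH 7.4 with bacitracin 50 µg/mL, captopril 10 µM, PMSF 100 µM and BSA 5 mg/mL. Ten concentrations (10−4–10−13 M) were run against 500 pM [3H]deltorphin II for 2 h at rt with shaking. Nonspecific binding was taken with 10 µM naloxone. Filtered on PEI-soaked GF/B, washed in cold saline, scintillation counted.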

Mus musculus [4] = assay: Inhibition of KOR selective agonist FE200665-induced antinociceptive activity in ICR mouse assessed as effect on tail withdrawal latency at 10 ug, it dosed 15 mins before FE200665 dosing and measured up to 24 hrs by tail flick test; format: functional, organism-based; conditions: dose 10.0 µg, time hrs <=24
Summary of the method: (§1)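 Adult male ICR mice given vehicle (MPH2O) or compound by lumbar puncture, 10 µg in 5 µL, n = 6/treatment, at t = −15 min. At t = 0 they received FE200665, 10 µg in 5 µL by lumbar puncture. Tail flick from 52 °C water retested up to 9 times over 24 h, 10.0 s cutoff. % antinociception = 100×(test−baseline)/(cutoff−baseline). Nonparametric two-way ANOVA with Bonferroni post hoc.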

Mus musculus [5] = organism: Mus musculus; assay: Antinociceptive activity in ICR mouse assessed as elevation in tail withdrawal latency at 10 ug, it measured after 30 mins by tail flick test; format: functional, organism-based; conditions: dose 10.0 µg
Mus musculus [6] = assay: Inhibition of KOR selective agonist FE200665-induced antinociceptive activity in ICR mouse assessed as effect on tail withdrawal latency at 10 ug, it dosed 15 mins before FE200665 dosing and measured at 24 hrs by tail flick test; format: functional, organism-based; conditions: dose 10.0 µg; summary of the method: as §1
Mus musculus [7] = organism: Mus musculus; assay: Antinociceptive activity in ICR mouse assessed as elevation in tail withdrawal latency at 0.1 ug, it measured after 30 mins by tail flick test; format: functional, organism-based; conditions: dose 0.1 µg
Mus musculus [8] = organism: Mus musculus; assay: Antinociceptive activity in ICR mouse assessed as elevation in tail withdrawal latency at 1 ug, it measured after 30 mins by tail flick test; format: functional, organism-based; conditions: dose 1.0 µg
[9] = biological target: T1, Kappa-type opioid receptor (Homo sapiens, UniProt P41145); assay: Agonist activity at human KOR expressed in CHO cell membranes at 10 uM incubated for 1 hr by liquid scintillation counting based [35S]GTP-gamma-S assay; conditions: Cell membrane
T1 sequence (P41145 whole entry): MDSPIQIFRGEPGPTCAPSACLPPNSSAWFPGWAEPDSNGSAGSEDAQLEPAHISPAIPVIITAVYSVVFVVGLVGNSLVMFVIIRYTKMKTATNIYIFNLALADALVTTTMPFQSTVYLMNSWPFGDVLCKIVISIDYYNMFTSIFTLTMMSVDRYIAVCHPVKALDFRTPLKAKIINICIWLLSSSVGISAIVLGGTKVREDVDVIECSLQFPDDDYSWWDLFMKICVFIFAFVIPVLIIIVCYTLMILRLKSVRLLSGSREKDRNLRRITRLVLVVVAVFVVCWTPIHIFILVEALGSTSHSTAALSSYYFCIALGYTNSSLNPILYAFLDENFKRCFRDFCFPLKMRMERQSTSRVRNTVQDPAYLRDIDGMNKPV
Summary of the method: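 Frozen KOR-CHO cell pellets are homogenized and spun at 20 000g. 15 µg of membrane protein is incubated with test compound or vehicle and 0.1 nM [35S]GTPγS in 50 mM Tris-HCl pH 7.4 with 100 mM NaCl, 5 mM MgCl2, 1 mM EDTA and 40 µM GDP, for 1 h at 30 °C. Filtration and scintillation counting follow, and the result is expressed as % of U50,488 stimulation.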

Cavia porcellus = organism: Cavia porcellus; assay: Agonist activity at OPRK in isolated Hartley guinea pig ileum/longitudinal muscle with myenteric plexus assessed as inhibition of electrically stimulated muscle contraction at 1 uM relative to control; format: tissue-based
Summary of the method: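 Male Hartley guinea pig LMMP strips under 1 g tension in oxygenated Krebs bicarbonate buffer, 37 °C, field-stimulated at 0.1 Hz, 0.4 ms, supramaximal voltage. Compound tested at 1 µM. Activity given as percent of agonist response relative to the mean signal over the 3 min before drug. Tissue integrity checked first with a PL-017 dose-response curve.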

[10] = biological target: T1, Kappa-type opioid receptor; assay: Antagonist activity at human KOR expressed in CHO cell membranes assessed as reduction in U50,488 induced response incubated for 1 hr by liquid scintillation counting based [35S]GTP-gamma-S assay; design: species or system Cell membrane
[11] = biological target: T1, Kappa-type opioid receptor; assay: Antagonist activity at human KOR expressed in CHO cell membranes assessed as reduction in U50,488 induced response incubated for 1 hr by liquid scintillation counting based [35S]GTP-gamma-S assay relative to naloxone; conditions: Cell membrane
Summary of the method: (§2)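 The assay uses KOR-CHO membranes (15 µg protein) with 0.1 nM [35S]GTPγS and 40 µM GDP, for 1 h at 30 °C, in the presence of 100 nM U50,488 as agonist. Bound label is counted after filtration. Data are normalized to 100 nM U50,488 (100%) and fit to a three-parameter inhibition curve. Imax is given relative to naloxone.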

[12] = biological target: T1, Kappa-type opioid receptor; assay: Antagonist activity at human KOR expressed in CHO cell membranes assessed as reduction in U50,488 induced response at 10 uM incubated for 1 hr by liquid scintillation counting based [35S]GTP-gamma-S assay relative to naloxone; conditions: Cell membrane; summary of the method: as §2
Mus musculus [13] = assay: Inhibition of KOR selective agonist FE200665-induced antinociceptive activity in ICR mouse assessed as effect on tail withdrawal latency at 10 ug, it dosed 15 mins before FE200665 dosing and measured after 45 mins by tail flick test; format: functional, organism-based; conditions: dose 10.0 µg, time 60.0 min; summary of the method: as §1
Mus musculus [14] = assay: Inhibition of KOR selective agonist FE200665-induced antinociceptive activity in ICR mouse assessed as effect on tail withdrawal latency at 10 ug, it dosed 15 mins before FE200665 dosing and measured at 15 mins by tail flick test; format: functional, organism-based; conditions: dose 10.0 µg, time 30.0 min; summary of the method: as §1
Mus musculus [15] = assay: Inhibition of KOR selective agonist FE200665-induced antinociceptive activity in ICR mouse assessed as effect on tail withdrawal latency at 10 ug, it dosed 15 mins before FE200665 dosing and measured up to 45 mins by tail flick test; format: functional, organism-based; conditions: dose 10.0 µg, time min <=45; summary of the method: as §1

`CC[C@H](C)[C@H](NC(=O)[C@H](CCCN=C(N)N)NC(=O)[C@H](CCCN=C(N)N)NC(=O)[C@H](CC(C)C)NC(=O)[C@H](Cc1ccccc1)NC(=O)CNC(=O)CNC(=O)[C@@H](N)Cc1ccc(O)cc1)C(=O)N[C@@H](CCCN=C(N)N)C(=O)N1CCC[C@H]1C(=O)N[C@@H](CCCCN)C(N)=O` gave a viability at 24 h, 1000 µM [1] of 100%.

For `CC(=O)N[C@@H](Cc1ccc(O)cc1)C(=O)NCC(=O)NCC(=O)N[C@@H](Cc1ccccc1)C(=O)N[C@@H](CC(C)C)C(=O)N[C@@H](CCCNC(=N)N)C(=O)N[C@H](C)C(=O)N[C@@H](CCCNC(=N)N)C(=O)N1CCC[C@@H]1C(=O)N[C@@H](CCCCN)C(N)=O` (Ac-YGGFLR[dA]R[dP]K-NH2), the Ki (Mu-type opioid receptor; ng108-15) was “Not Active” and the half-life [2] was 21000 min.

With `CC(=O)N[C@@H](Cc1ccc(O)cc1)C(=O)NCC(=O)N1CCC[C@H]1C(=O)N[C@@H](Cc1ccccc1)C(=O)N[C@@H](CC(C)C)C(=O)N[C@@H](CCCNC(=N)N)C(=O)N[C@H](C)C(=O)N[C@@H](CCCNC(=N)N)C(=O)N1CCC[C@H]1C(=O)N[C@@H](CCCCN)C(N)=O` (Ac-YGPFLR[dA]RPK-NH2) the Ki (Mu-type opioid receptor; ng108-15) was “Not Active”.

For `CC(=O)N[C@@H](Cc1ccc(O)cc1)C(=O)NCC(=O)N1CCC[C@H]1C(=O)N[C@@H](Cc1ccccc1)C(=O)N[C@@H](CC(C)C)C(=O)N[C@@H](CCCNC(=N)N)C(=O)N[C@H](C)C(=O)N[C@@H](CCCNC(=N)N)C(=O)N1CCC[C@@H]1C(=O)N[C@@H](CCCCN)C(N)=O` (Ac-YGPFLR[dA]R[dP]K-NH2), the Ki (Mu-type opioid receptor; ng108-15) was “Not Active”.

For `CC(=O)N[C@@H](Cc1ccc(O)cc1)C(=O)NCC(=O)N1CCC[C@H]1C(=O)N[C@@H](Cc1ccccc1)C(=O)N[C@@H](CC(C)C)C(=O)N[C@@H](CCCN)C(=O)N[C@H](C)C(=O)N[C@@H](CCCNC(=N)N)C(=O)N1CCC[C@H]1C(=O)N[C@@H](CCCCN)C(N)=O` (Ac-YGPFL[Orn][dA]RPK-NH2), the Ki (Mu-type opioid receptor; ng108-15) was “Not Active” and the Ki [3] was over 10 µM.

For `CC[C@H](C)[C@H](NC(=O)[C@H](CCCNC(=N)N)NC(=O)[C@H](CC(C)C)NC(=O)[C@H](Cc1ccccc1)NC(=O)CNC(=O)CNC(=O)[C@@H](C)Cc1c(C)cc(O)cc1C)C(=O)N[C@@H](CCCNC(=N)N)C(N)=O` (X1-GGFLRIR-NH2), the Activity (Mus musculus [4]) was “Active”, the Activity (Mus musculus [5]) was “inactive” and the Activity (Mus musculus [6]) was “inactive”. The Activity (Mus musculus [7]) was “inactive” and the Activity (Mus musculus [8]) was “inactive”.

In the case of `CC[C@H](C)[C@H](NC(=O)[C@H](CCCNC(=N)N)NC(=O)[C@H](CC(C)C)NC(=O)[C@H](Cc1ccccc1)NC(=O)CNC(=O)CNC(=O)[C@@H](C)Cc1c(C)cc(O)cc1C)C(=O)N[C@@H](CCCNC(=N)N)C(=O)N1CCC[C@H]1C(=O)N[C@@H](CCCCN)C(N)=O` (X1-GGFLRIRPK-NH2), the Activity [9] is reported as “inactive”, the inhibition (Cavia porcellus) is reported as 0% and the viability at 24 h, 1000 µM [1] is reported as 100%.

For `CC[C@H](C)[C@H](NC(=O)[C@H](CCCNC(=N)N)NC(=O)[C@H](CC(C)C)NC(=O)[C@H](Cc1ccccc1)NC(=O)CNC(=O)CNC(=O)[C@@H](C)Cc1c(C)cc(O)cc1C)C(=O)N[C@@H](CCCNC(=N)N)C(=O)N1CCC[C@H]1C(=O)N[C@@H](CCCCN)C(=O)O` (X1-GGFLRIRPK-OH), the Activity [9] was “inactive” and the inhibition (Cavia porcellus) was 8.7%.

With Ac-YGGFLRIRPK-NH2 the Activity [9] was “inactive” and the inhibition (Cavia porcellus) was 0%.

In the case of Ac-YGPFLRIRPK-NH2, the Ki (Mu-type opioid receptor; ng108-15) is reported as “Not Active” and the Ki [3] is reported as over 10 µM.

With H-YGGFLRIRPK-NH2 the Activity ([9]; filed as agonist) was “Active”, the IC50 [10] was “Not Active” and the Imax [11] was “inactive”. For the same molecule, the viability at 24 h, 1000 µM [1] was 100%.

In the case of H-YGGFLRIRPK-OH, the Activity ([9]; filed as agonist) is reported as “Active”, the IC50 [10] is reported as “Not Active” and the Imax [11] is reported as “inactive”. It also gave a viability at 24 h, 1000 µM [1] of 100%.

In the case of H-YGGFLRIRPKLK-OH, the Activity ([9]; filed as agonist) is reported as “Active”, the IC50 [10] is reported as “Not Active” and the Imax [11] is reported as “inactive”.

In the case of H-YGPFLRIR-NH2, the Ki (Mu-type opioid receptor; ng108-15) is reported as “Not Active”, the Imax [12] is reported as 29% and the half-life [2] is reported as 126 min.

In the case of H-YGPFLRIRPK-NH2, the Ki (Mu-type opioid receptor; read-out: Ki) is reported as over 10 µM, the Imax [12] is reported as 38% and the Activity (Mus musculus [13]) is reported as “inactive”. The half-life [2] was 84 min, the Activity (Mus musculus [14]) was “Active” and the Activity (Mus musculus [5]) was “Active”. For the same molecule, the viability at 24 h, 1000 µM [1] was 100%, the Activity (Mus musculus [15]) was “Active” and the Activity (Mus musculus [8]) was “Active”.
